Assay results pooled from the literature.
Matrix: plasma

C[C@@]1(c2cc(NC(=O)c3ccc(C#N)cn3)ccc2F)C=CSC(N)=N1
Cmax (human; oral, 10 mg, single dose): 83.9 ng/mL

COCCOc1cnc2ccn([C@H](C)c3nnc4c(F)cc(-c5cnn(C)c5)cn34)c(=O)c2c1
Cmax (human; oral, 400 mg, multiple doses, once daily, patients): 5140 ng/mL

CO[C@H]1CC[C@H](N2C(=O)CNc3ncc(-c4ccc(C(C)(C)O)nc4)nc32)CC1
Cmax (human; oral, 45 mg, multiple doses, patients): 417 ng/mL

CC(C)(Sc1ccncc1-c1ccc(C#N)c2ccccc12)C(=O)O
Cmax (male human; oral, 20 mg, single dose, fasted, healthy volunteers): 384 ng/mL

CC(C)n1cc(C#N)c2cc(-n3cc(C(=O)O)cn3)ccc21
Cmax (human; oral, 25 mg, single dose, fasted, healthy volunteers): 978 ng/mL

CO[C@@H]1[C@H](OC(=O)N2CC(CCN3CCOCC3)C2)CC[C@]2(CO2)[C@H]1[C@@]1(C)O[C@@H]1CC=C(C)C
Cmax (human; subcutaneous, 1.2 mg, single dose, healthy volunteers): 7.04 ng/mL

COc1cc(C(=O)NC2CCN(C)CC2)c(F)cc1Nc1ncc(C(F)(F)F)c(Oc2cccc3c2C(=O)N(C)C3)n1
Cmax (human; oral, 300 mg, multiple doses, once daily, steady state, patients): 5060 nM

CCc1nc2c(C)cc(N3CCN(CC(=O)N4CC(O)C4)CC3)cn2c1N(C)c1nc(-c2ccc(F)cc2)c(C#N)s1
Cmax (human; oral, 1000 mg, single dose, fed, healthy volunteers): 11800 ng/mL

Cn1cc(-c2ccc(S(=O)(=O)[C@@H]3C[C@@H](C(=O)NC4(C#N)CC4)N(C(=O)C4(C(F)(F)F)CC4)C3)c(C(F)(F)F)c2)cn1
Cmax (human; oral, 3 mg, single dose, fasted, healthy volunteers): 20.8 ng/mL

COc1ccc([C@@H]2CN(C(=O)[C@@H](O)CO)C[C@@]2(C)[C@@H](C)O)cc1OC1CN(c2ccc(C)cn2)C1
Cmax (human; oral, 0.5 mg, single dose, healthy volunteers): 30 ng/mL

FC(F)(F)c1ccc(CNc2ccc(Cc3c[nH]c4ncc(Cl)cc34)cn2)cn1
Cmax (human; oral, 800 mg, multiple doses, patients): 6780 ng/mL

CCn1c(=O)c(-c2cc(NC(=O)Nc3ccccc3)c(F)cc2Br)cc2cnc(NC)cc21
Cmax (human; oral, 100 mg, single dose, patients): 500 ng/mL

CC(C)(O)c1ccccc1-c1ccc2[nH]c(/C=C/c3ccc(C(F)(F)F)cc3)nc2c1
Cmax (male human; oral, 30 mg, single dose, fasted, healthy volunteers): 91.8 ng/mL

Cn1c(=O)oc2ccc(-c3ccc(C[C@@H](C#N)NC(=O)[C@@H]4CNCCCO4)cc3)cc21
Cmax (male human; oral, 15 mg, single dose, healthy volunteers): 202 nM
